Substrate in the series: Nc1ncnc2c1ncn2[C@@H]1O[C@H](CO)[C@@H](O)[C@H]1O
Kind of series: Compound was evaluated for the kinetic constant on adenosine deaminase and expressed as Km. Put shortly: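 Calf intestinal adenosine deaminase (type III). Adenosine was mixed with a range of test compound concentrations in 1 mL 0.05 M phosphate buffer, pH 7.5, at 25 °C. Reactions were started with 20 milliunits of enzyme, and deamination was followed as the fall in absorbance at 265 nm. Kinetic constants came from Wilkinson analysis, with each point the mean of triplicates.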

B1: Adenosine deaminase (Mus musculus), P03958 (protein)
chain: MAQTPAFNKPKVELHVHLDGAIKPETILYFGKKRGIALPADTVEELRNIIGMDKPLSLPGFLAKFDYYMPVIAGCREAIKRIAYEFVEMKAKEGVVYVEVRYSPHLLANSKVDPMPWNQTEGDVTPDDVVDLVNQGLQEGEQAFGIKVRSILCCMRHQPSWSLEVLELCKKYNQKTVVAMDLAGDETIEGSSLFPGHVEAYEGAVKNGIHRTVHAGEVGSPEVVREAVDILKTERVGHGYHTIEDEALYNRLLKENMHFEVCPWSSYLTGAWDPKTTHAVVRFKNDKANYSLNTDDPLIFKSTLDTDYQMTKKDMGFTEEEFKRLNINAAKSSFLPEEEKKELLERLYREYQ
For B1, the Km – broadly, the concentration of substrate that gives half-maximal velocity – amounted to 7.8 µM.
